From PubChem BioAssay come the findings set out here.

Activity calls are given as the source filed them. Cut-off read from the data, not from the text of the source, unless noted: active = inhibition above about 30%; inactive = the rest.

Assay [1] is described as follows: Her2 expression decrease, cell viability multiplex – SKBR3 breast tumor cells, AlphaScreen, ATP viability, primary screen (AID 461;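 active = Her2 level under about 52% in both replicate screens, with viability over 70% of control, limit read from the data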;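 for Her2 level: lower value means less Her2 protein in the cells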;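 for viability: percent of carrier control wells set as 100% viability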). The settings on record: SKBR3 Her2 protein level, 18-24 h, measured here: SKBR3 viability, ATP luminescence, at 10 µM.
The target in assay [2] is Receptor tyrosine-protein kinase erbB-2 (Homo sapiens) (UniProt P04626). The description is as above. The settings on record: 18-24 h, at 10 µM, stronger effect = lower value.
Assay [3] is described as follows: reduced viability of SK-BR-3 breast cancer cells – cell-based, 24 h, human, pilot screen (AID 572;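 active = viability at or below 10% of carrier control in both of two separate runs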;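 note: compound exposure lasted between 18 and 24 h rather than exactly 24 h; 100% = carrier-treated control wells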). The settings on record: SK-BR-3 viability, CellTiter-Glo luminescence, at 10 µM, stronger effect = lower value.
A short description of assay [4]: HUVEC growth inhibition – cell-based, human, primary screen (AID 575;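 active = viability at or below 30% in both replicate assays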;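 note: 100% = median of untreated cell wells with 0.1% DMSO on each plate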). The settings on record: HUVEC proliferation, CellTiter-Glo luminescence, 72 h; at 10 µM; stronger effect = lower value. An outline of the steps: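 Test system: HUVEC primary cells. Quantity: 1250 endothelial cells in each well. Dosing: single-point 10 µM, DMSO 0.1% final. Incubation: 72 h treatment at 37 °C. Measured by: CTG luminescence. Control set: DMSO cell controls and MePR drug controls. Plate: collagen-coated 384-well format.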

Assay [5] is described as follows: H69AR cell proliferation blockers – human, duplicate replicates, primary screen (AID 580;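 active = viability at or under a set limit in both replicates, limit being median viability minus 3 SD, cut at about 48% in these data, passing the limit was not always enough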;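 note: 100% = mean luminescence of untreated wells and 0% = no signal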). The settings on record: H69AR lung tumor cells viability, ATP luminescence, 72 h; at 10 µM; stronger effect = lower value.
Assay [6] in a line: MRP1 drug-resistance reversers in H69AR cells – cell-based, doxorubicin co-treatment, pilot screen (AID 601;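 active = viability loss from added drug above about 55%, and viability with drug at most 40%, in both replicates, limit read from the data, passing the limit was not always enough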). The settings on record: CellTiter-Glo, 72 h, at 10 µM; for differential viability (reversal): stronger effect = higher value.
The nature of assay [7]: yeast transport mutant growth inhibition pilot in 384-well plates, post-Golgi transport modulator project (AID 636; in the data active = inhibition above about 31%). The settings on record: absorbance 615 nm, about 18 h, stronger effect = higher value.
The nature of assay [8]: growth suppression of yeast trafficking mutant, preliminary HTS, modulators of trafficking downstream of Golgi apparatus project, 1536-format plate, OD 615 nm (AID 637). The settings on record: yeast transport mutant growth, absorbance 615 nm, 18 h; stronger effect = higher value.
Where [9] appears, read: H69AR cells + 2 uM doxorubicin, measured here: viability with 2 uM doxorubicin, stronger effect = lower value.
Setting [10] is: H69AR cells, compound alone cytotoxicity.

Sequence of Receptor tyrosine-protein kinase erbB-2 (Homo sapiens) (P04626 whole entry, looked up): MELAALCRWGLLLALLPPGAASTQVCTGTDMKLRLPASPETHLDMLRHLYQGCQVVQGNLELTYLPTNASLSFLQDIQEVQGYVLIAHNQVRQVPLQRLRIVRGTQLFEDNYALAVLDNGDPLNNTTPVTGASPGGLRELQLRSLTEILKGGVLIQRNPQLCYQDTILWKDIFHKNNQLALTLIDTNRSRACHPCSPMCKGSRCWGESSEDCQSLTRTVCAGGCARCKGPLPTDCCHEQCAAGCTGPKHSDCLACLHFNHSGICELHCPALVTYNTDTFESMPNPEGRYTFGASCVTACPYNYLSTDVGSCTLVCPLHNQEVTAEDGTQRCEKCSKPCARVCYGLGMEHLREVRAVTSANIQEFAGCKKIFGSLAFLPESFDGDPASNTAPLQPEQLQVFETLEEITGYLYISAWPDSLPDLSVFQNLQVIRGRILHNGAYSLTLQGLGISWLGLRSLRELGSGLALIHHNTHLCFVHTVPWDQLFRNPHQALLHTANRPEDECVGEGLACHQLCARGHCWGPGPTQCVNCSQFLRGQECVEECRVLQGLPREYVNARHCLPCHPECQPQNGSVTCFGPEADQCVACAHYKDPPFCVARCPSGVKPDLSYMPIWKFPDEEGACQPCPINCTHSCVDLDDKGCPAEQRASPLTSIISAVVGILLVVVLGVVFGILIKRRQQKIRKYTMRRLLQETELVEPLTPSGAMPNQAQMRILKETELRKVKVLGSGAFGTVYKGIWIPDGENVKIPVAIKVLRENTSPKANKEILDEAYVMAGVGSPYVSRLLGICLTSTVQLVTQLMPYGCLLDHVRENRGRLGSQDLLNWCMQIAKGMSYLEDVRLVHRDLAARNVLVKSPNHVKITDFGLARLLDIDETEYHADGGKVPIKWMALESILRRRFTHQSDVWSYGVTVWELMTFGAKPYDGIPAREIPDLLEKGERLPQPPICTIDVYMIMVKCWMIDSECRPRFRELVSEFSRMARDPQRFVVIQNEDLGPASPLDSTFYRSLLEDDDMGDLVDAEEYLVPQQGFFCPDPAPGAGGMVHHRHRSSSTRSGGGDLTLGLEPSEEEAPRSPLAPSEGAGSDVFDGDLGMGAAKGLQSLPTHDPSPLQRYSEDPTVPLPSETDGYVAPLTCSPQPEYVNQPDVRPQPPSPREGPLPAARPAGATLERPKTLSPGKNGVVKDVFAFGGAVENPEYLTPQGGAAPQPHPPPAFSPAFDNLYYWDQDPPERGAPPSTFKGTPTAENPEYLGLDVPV

Take `Cc1noc(C)c1CSc1nnc2n(-c3ccccc3)c(=O)c3ccccc3n12`: the viability in assay [1] was 72.5%; in assay [3], 72.5% (inactive); in assay [4] it was 105% (inactive); in assay [5], 81.7% (inactive); in assay [6] (setting [9]) it was 101%; in assay [6] (setting [10]) it was 81.7%. In addition, the Her2 level in assay [2] was 75.5% (inactive). In addition, the differential viability (reversal) in assay [6] (H69AR cells + 2 uM doxorubicin) is -18.9% (inactive). The figures for the inhibition in assay [7] and in assay [8] were 2.31% (inactive) and -5.83% (inactive), respectively.

Turning to `CN1CCN(c2oc(COc3ccc(-c4ccccc4)cc3)nc2C#N)CC1`, the viability in assay [1] was 83.5%; in assay [3] it was 83.5% (inactive); in assay [4], 66.3% (inactive); in assay [5], 78.3% (inactive); in assay [6] (setting [9]), 60.5%; in assay [6] (setting [10]) it was 78.3%. Moreover, the Her2 level in assay [2] is 72.5% (inactive). Also, the differential viability (reversal) in assay [6] (H69AR cells + 2 uM doxorubicin) was 17.7% (inactive). Also, the inhibition in assay [7] is -5.6% (inactive); in assay [8], 0.79% (inactive).

With `O=C1OCc2cc(NC(=O)C3CCCO3)ccc21` (stereo not given), the viability in assay [1] is 92.5%; in assay [3] it was 92.5% (inactive); in assay [4] it was 101% (inactive); in assay [5], 104% (inactive); in assay [6] (setting [9]) it was 105%; in assay [6] (setting [10]) it was 104%. Besides, in assay [2], the Her2 level is 122% (inactive). Further, the differential viability (reversal) in assay [6] (H69AR cells + 2 uM doxorubicin) was -0.78% (inactive). Also, the inhibition was 1.84% (inactive) in assay [7] and -1.83% (inactive) in assay [8].

As to `O=C(NCc1ccc2c(c1)OCO2)C1CCCN(S(=O)(=O)c2cccnc2)C1` (stereo not given), the viability in assay [1] was 95.5%; in assay [3], 95.5% (inactive); in assay [4], 101% (inactive); in assay [5] it was 92.4% (inactive); in assay [6] (setting [9]) it was 84.8%; in assay [6] (setting [10]), 92.4%. Also, in assay [2], the Her2 level is 102% (inactive). Also, the differential viability (reversal) in assay [6] (H69AR cells + 2 uM doxorubicin) was 7.61% (inactive). Further, the inhibition in assay [7] is 0.38% (inactive); in assay [8], -6.5% (inactive).

Take `Cc1cccc(-c2nnc(SCC#N)n2-c2cccc(Cl)c2)c1`: the viability in assay [1] was 90.5%; in assay [3] it was 90.5% (inactive); in assay [4], 104% (inactive); in assay [5], 84.6% (inactive); in assay [6] (setting [9]) it was 88.6%; in assay [6] (setting [10]), 84.6%. The Her2 level in assay [2] was 83.5% (inactive). Also, the differential viability (reversal) in assay [6] (H69AR cells + 2 uM doxorubicin) is -3.93% (inactive). For the same molecule, the figures for the inhibition in assay [7] and in assay [8] were -6% (inactive) and 0% (inactive), respectively.

Consider `CN1CCN(CC(=O)Nc2ccc(Cl)cc2Cl)CC1`, for which the viability in assay [1] is 85.5%; in assay [3], 85.5% (inactive); in assay [4], 91.6% (inactive); in assay [5], 93.8% (inactive); in assay [6] (setting [9]) it was 90.5%; in assay [6] (setting [10]), 93.8%. The Her2 level in assay [2] was 95% (inactive). Moreover, the differential viability (reversal) in assay [6] (H69AR cells + 2 uM doxorubicin) is 3.29% (inactive). Moreover, the inhibition in assay [7] was -3.29% (inactive); in assay [8], 2.74% (inactive).

In the case of `CCOC(=O)c1sc(N)c(C(=O)OCC)c1COC(=O)C1CC(=O)N(Cc2ccco2)C1` (stereo not given), the viability in assay [1] was 91.5%; in assay [3], 91.5% (inactive); in assay [4] it was 80.7% (inactive); in assay [5] it was 72.4% (inactive); in assay [6] (setting [9]) it was 49.8%; in assay [6] (setting [10]), 72.4%. In addition, the Her2 level in assay [2] was 113% (inactive). The differential viability (reversal) in assay [6] (H69AR cells + 2 uM doxorubicin) was 22.6% (inactive). Besides, the figures for the inhibition in assay [7] and in assay [8] were -7.6% (inactive) and -8.71% (inactive), respectively.

For `COC(=O)C1=C(C)NC(=O)C1(Nc1ccc(Cl)cn1)C(F)(F)F` (stereo not given), the viability in assay [1] is 90.5%; in assay [3] it was 90.5% (inactive); in assay [4] it was 103% (inactive); in assay [5] it was 96.5% (inactive); in assay [6] (setting [9]), 97.7%; in assay [6] (setting [10]), 96.5%. In assay [2], the Her2 level is 83.5% (inactive). In assay [6] (H69AR cells + 2 uM doxorubicin), the differential viability (reversal) is -1.2% (inactive). Moreover, the inhibition was -3.59% (inactive) in assay [7] and -5.17% (inactive) in assay [8].

`CCS(=O)(=O)N1CCCC(C(=O)NCc2ccccc2Cl)C1` (stereo not given): the viability in assay [1] was 90%; in assay [3], 90% (inactive); in assay [4] it was 99.1% (inactive); in assay [5], 94.7% (inactive); in assay [6] (setting [9]) it was 88.9%; in assay [6] (setting [10]), 94.7%. In addition, the Her2 level in assay [2] is 110% (inactive). In addition, in assay [6] (H69AR cells + 2 uM doxorubicin), the differential viability (reversal) was 5.79% (inactive). In addition, the inhibition in assay [7] was -7.6% (inactive); in assay [8], -3.61% (inactive).

Take `CCOC(=O)c1sc2nc(C)cc(C)c2c1N`: the viability in assay [1] was 105%; in assay [3], 105% (inactive); in assay [4] it was 110% (inactive); in assay [5], 98.4% (inactive); in assay [6] (setting [9]) it was 82.8%; in assay [6] (setting [10]) it was 98.4%. Further, the Her2 level in assay [2] is 95% (inactive). Moreover, in assay [6] (H69AR cells + 2 uM doxorubicin), the differential viability (reversal) was 15.6% (inactive). For the same molecule, the inhibition was -5.07% (inactive) in assay [7] and 4.52% (inactive) in assay [8].

For the molecule `Cc1cccc(N2CCN(S(=O)(=O)c3ccc4c(c3)CCC(=O)N4)CC2C)c1` (stereo not given), the viability was 110% in assay [1]; 110% (inactive) in assay [3]; 84.7% (inactive) in assay [4]; 73.6% (inactive) in assay [5]; 83.9% in assay [6] (setting [9]); 73.6% in assay [6] (setting [10]). In assay [2], the Her2 level is 95% (inactive). Moreover, the differential viability (reversal) in assay [6] (H69AR cells + 2 uM doxorubicin) was -10.3% (inactive). In addition, the inhibition in assay [7] is -5.13% (inactive); in assay [8] it was -2.18% (inactive).

Consider `CCn1c(SCC(=O)Nc2nccs2)nnc1-c1ccncc1`, for which the viability in assay [1] is 101%; in assay [3] it was 101% (inactive); in assay [4], 87% (inactive); in assay [5], 84.8% (inactive); in assay [6] (setting [9]), 87.1%; in assay [6] (setting [10]), 84.8%. For the same molecule, the Her2 level in assay [2] was 63.5% (inactive). The differential viability (reversal) in assay [6] (H69AR cells + 2 uM doxorubicin) is -2.34% (inactive). Besides, the inhibition was -2.11% (inactive) in assay [7] and 2.7% (inactive) in assay [8].

Regarding `COc1ccc2c(c1)C(C)=CC(C)(C)N2C(=O)C(C)N1C(=O)c2ccccc2C1=O` (stereo not given), the viability in assay [1] was 109%; in assay [3] it was 109% (inactive); in assay [4], 81.6% (inactive); in assay [5], 85.7% (inactive); in assay [6] (setting [9]), 87%; in assay [6] (setting [10]) it was 85.7%. Besides, the Her2 level in assay [2] was 104% (inactive). For the same molecule, the differential viability (reversal) in assay [6] (H69AR cells + 2 uM doxorubicin) is -1.3% (inactive). Besides, the results for the inhibition in assay [7] and in assay [8] were -5.71% (inactive) and -3.33% (inactive), respectively.

Take `COc1ccccc1C1/C(=C(\O)c2c(C)nc3c(C)cccn23)C(=O)C(=O)N1CCCN(C)C` (stereo not given): the viability in assay [1] is 102%; in assay [3], 102% (inactive); in assay [4], 85.3% (inactive); in assay [5], 102% (inactive); in assay [6] (setting [9]) it was 89.2%; in assay [6] (setting [10]), 102%. The Her2 level in assay [2] was 79.5% (inactive). In addition, in assay [6] (H69AR cells + 2 uM doxorubicin), the differential viability (reversal) is 12.5% (inactive). Further, the inhibition in assay [7] is -7.43% (inactive); in assay [8], 5.67% (inactive).
